Key:
[1] = Metabolic stability in human liver microsomes assessed as parent compound remaining after 15 mins; format: ADME, Microsome; details: read-out: Stability
Toxin A = Toxin A (Clostridioides difficile, UniProt P16154); assay: Inhibition of Clostridium difficile toxin A […] CHO cells assessed as reduction in caspase 3/7 activation pre-incubated for 1 hr before TcdA addition by luminescence based assay; format: cell-based
Toxin B [2] = target: T1, Toxin B (Clostridioides difficile, UniProt P18177); assay: Inhibition of C-terminal 6-His tagged recombinant Clostridium difficile toxin B glucosyltransferase domain assessed as reduction in UDP-glucose hydrolysis activity using UDP-glucose substrate and ADP Alexa633 tracer incubated for 3 hrs by fluorescence polarization assay
[3] = Metabolic stability in mouse liver microsomes assessed as parent compound remaining after 15 mins; format: ADME, Microsome; details: read-out: Stability
Toxin B [4] = target: T1, Toxin B; assay: Inhibition of Clostridium difficile toxin B […] CHO cells assessed as reduction in caspase 3/7 activation pre-incubated for 1 hr before TcdB addition by luminescence based assay; format: cell-based
Clostridioides difficile [5] = assay: Antibacterial activity against Clostridium difficile infected hamster assessed as host survival at 50 mg/kg, po bid treated for 7 days (reference value: 2.3 days); format: functional
[6] = AUC (0 to infinity) in CD-1 mouse at 10 mg/kg, po; format: ADME, organism-based; set-up: dose 10 mg/kg, time infinity, route oral; details: in vivo
Outline: (§1)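 CD-1 mice, single dose. The i.v. dose was 1 mg/kg in 40% PEG400/5% ethanol/55% water (v/v/v). The p.o. dose was 10 mg/kg in 20% PEG400/80% (0.5% (w/v) CMC with 0.25% (v/v) Tween 80) (v/v). Plasma samples were analysed to derive Cl, T1/2, Vz, AUC0-inf, Cmax, Tmax and oral bioavailability F.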

[7] = Tmax in hamster at 10 mg/kg, po; format: ADME, organism-based; details: cricetinae, in vivo
[8] = Clearance in CD-1 mouse at 1 mg/kg, iv; format: ADME, organism-based; details: in vivo; outline: as §1
[9] = Elimination half life in CD-1 mouse at 1 mg/kg, iv; format: ADME, organism-based; details: in vivo, read-out: beta t1/2 (converted); outline: as §1
[10] = Oral bioavailability in CD-1 mouse at 10 mg/kg; format: ADME, organism-based; details: in vivo; outline: as §1
[11] = AUC(infinity) in hamster at 10 mg/kg, po; format: ADME, organism-based; set-up: dose 10 mg/kg, time infinity, route oral; details: cricetinae, in vivo
[12] = Cmax in hamster at 10 mg/kg, po; format: ADME, organism-based; set-up: dose 10 mg/kg, route oral; details: cricetinae, in vivo
[13] = Cmax in CD-1 mouse at 1 mg/kg, iv; format: ADME, organism-based; set-up: dose 1 mg/kg, route intravenous; details: in vivo; outline: as §1
[14] = Tmax in CD-1 mouse at 10 mg/kg, po; format: ADME, organism-based; details: in vivo; outline: as §1
[15] = Cmax in CD-1 mouse at 10 mg/kg, po; format: ADME, organism-based; set-up: dose 10 mg/kg, route oral; details: in vivo; outline: as §1
[16] = AUC (0 to infinity) in CD-1 mouse at 1 mg/kg, iv; format: ADME, organism-based; set-up: dose 1 mg/kg, time infinity, route intravenous; details: in vivo; outline: as §1
[17] = Apparent oral clearance in hamster at 10 mg/kg, po; format: ADME, organism-based; details: cricetinae, in vivo
[18] = Elimination half life in hamster at 10 mg/kg, po; format: ADME, organism-based; details: cricetinae, in vivo, read-out: beta t1/2 (converted)
[19] = Apparent volume of distribution during terminal phase in CD-1 mouse at 1 mg/kg, iv; format: ADME, organism-based; details: in vivo; outline: as §1
Clostridioides difficile [20] = assay: Antibacterial activity against Clostridium difficile infected hamster assessed as host survival at 5 mg/kg, po bid treated for 7 days (reference value: 2.3 days); format: functional

T1 sequence (P18177 whole entry, the tested form may be a part): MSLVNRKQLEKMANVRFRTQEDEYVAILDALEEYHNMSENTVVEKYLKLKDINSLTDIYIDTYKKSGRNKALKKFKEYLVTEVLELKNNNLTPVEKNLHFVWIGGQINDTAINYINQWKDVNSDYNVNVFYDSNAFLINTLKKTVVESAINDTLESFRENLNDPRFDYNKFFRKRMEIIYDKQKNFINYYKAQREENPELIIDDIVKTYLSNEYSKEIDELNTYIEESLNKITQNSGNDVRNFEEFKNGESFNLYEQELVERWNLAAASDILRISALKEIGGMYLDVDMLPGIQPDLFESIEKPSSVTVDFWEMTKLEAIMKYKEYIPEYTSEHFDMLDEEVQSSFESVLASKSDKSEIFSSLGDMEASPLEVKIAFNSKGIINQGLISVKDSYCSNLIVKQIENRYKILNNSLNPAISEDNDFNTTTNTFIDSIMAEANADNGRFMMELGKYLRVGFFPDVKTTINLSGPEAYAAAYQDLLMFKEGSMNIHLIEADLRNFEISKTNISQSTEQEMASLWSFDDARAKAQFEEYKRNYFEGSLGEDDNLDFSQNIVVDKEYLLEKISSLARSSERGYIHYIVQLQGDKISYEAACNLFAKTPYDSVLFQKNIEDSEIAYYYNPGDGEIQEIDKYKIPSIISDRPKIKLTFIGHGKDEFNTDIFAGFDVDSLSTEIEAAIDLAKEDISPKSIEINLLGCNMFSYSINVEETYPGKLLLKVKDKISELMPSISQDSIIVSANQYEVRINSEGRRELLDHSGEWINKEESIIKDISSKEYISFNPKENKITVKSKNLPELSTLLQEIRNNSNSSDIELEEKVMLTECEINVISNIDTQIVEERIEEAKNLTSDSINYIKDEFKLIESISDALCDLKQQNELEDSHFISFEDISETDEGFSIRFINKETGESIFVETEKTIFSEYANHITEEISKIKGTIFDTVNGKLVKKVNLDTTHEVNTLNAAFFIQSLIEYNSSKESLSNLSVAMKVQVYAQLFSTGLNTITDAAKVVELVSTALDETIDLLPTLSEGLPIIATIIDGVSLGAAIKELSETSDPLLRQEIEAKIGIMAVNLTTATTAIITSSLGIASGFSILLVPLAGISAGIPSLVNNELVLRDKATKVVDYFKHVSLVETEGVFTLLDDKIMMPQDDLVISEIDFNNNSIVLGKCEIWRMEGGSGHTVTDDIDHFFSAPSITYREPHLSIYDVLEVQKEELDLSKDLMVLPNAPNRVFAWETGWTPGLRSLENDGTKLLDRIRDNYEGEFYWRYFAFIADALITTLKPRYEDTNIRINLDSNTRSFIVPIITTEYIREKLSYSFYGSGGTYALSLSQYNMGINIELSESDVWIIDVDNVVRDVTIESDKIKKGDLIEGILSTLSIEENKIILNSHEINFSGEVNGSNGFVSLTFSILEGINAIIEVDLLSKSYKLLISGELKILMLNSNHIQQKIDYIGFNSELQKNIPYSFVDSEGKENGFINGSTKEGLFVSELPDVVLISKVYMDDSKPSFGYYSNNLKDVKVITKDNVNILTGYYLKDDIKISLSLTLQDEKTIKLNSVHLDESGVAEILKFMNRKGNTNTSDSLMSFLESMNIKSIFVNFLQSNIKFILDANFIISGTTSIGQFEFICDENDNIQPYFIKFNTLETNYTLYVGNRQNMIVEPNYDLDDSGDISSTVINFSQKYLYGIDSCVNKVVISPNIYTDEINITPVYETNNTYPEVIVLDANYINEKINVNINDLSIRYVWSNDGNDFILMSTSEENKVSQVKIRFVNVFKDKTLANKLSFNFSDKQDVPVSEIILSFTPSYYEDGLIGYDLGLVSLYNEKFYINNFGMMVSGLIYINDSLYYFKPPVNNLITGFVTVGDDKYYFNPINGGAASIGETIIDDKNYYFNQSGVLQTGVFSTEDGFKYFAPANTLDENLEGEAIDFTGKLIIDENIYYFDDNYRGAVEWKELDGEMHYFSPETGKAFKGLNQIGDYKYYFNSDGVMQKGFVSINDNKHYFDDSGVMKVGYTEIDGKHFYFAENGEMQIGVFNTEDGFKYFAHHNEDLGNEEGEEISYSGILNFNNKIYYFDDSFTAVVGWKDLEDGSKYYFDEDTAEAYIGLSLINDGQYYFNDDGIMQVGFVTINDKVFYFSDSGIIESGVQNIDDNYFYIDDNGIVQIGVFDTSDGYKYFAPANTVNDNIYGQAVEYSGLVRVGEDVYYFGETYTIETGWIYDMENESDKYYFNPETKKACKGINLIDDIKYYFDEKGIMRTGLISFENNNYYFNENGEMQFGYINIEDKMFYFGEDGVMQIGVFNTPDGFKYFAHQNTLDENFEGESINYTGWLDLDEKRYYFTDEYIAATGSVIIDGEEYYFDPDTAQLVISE
Sequence of Toxin A (P16154 whole entry, the tested form may be a part): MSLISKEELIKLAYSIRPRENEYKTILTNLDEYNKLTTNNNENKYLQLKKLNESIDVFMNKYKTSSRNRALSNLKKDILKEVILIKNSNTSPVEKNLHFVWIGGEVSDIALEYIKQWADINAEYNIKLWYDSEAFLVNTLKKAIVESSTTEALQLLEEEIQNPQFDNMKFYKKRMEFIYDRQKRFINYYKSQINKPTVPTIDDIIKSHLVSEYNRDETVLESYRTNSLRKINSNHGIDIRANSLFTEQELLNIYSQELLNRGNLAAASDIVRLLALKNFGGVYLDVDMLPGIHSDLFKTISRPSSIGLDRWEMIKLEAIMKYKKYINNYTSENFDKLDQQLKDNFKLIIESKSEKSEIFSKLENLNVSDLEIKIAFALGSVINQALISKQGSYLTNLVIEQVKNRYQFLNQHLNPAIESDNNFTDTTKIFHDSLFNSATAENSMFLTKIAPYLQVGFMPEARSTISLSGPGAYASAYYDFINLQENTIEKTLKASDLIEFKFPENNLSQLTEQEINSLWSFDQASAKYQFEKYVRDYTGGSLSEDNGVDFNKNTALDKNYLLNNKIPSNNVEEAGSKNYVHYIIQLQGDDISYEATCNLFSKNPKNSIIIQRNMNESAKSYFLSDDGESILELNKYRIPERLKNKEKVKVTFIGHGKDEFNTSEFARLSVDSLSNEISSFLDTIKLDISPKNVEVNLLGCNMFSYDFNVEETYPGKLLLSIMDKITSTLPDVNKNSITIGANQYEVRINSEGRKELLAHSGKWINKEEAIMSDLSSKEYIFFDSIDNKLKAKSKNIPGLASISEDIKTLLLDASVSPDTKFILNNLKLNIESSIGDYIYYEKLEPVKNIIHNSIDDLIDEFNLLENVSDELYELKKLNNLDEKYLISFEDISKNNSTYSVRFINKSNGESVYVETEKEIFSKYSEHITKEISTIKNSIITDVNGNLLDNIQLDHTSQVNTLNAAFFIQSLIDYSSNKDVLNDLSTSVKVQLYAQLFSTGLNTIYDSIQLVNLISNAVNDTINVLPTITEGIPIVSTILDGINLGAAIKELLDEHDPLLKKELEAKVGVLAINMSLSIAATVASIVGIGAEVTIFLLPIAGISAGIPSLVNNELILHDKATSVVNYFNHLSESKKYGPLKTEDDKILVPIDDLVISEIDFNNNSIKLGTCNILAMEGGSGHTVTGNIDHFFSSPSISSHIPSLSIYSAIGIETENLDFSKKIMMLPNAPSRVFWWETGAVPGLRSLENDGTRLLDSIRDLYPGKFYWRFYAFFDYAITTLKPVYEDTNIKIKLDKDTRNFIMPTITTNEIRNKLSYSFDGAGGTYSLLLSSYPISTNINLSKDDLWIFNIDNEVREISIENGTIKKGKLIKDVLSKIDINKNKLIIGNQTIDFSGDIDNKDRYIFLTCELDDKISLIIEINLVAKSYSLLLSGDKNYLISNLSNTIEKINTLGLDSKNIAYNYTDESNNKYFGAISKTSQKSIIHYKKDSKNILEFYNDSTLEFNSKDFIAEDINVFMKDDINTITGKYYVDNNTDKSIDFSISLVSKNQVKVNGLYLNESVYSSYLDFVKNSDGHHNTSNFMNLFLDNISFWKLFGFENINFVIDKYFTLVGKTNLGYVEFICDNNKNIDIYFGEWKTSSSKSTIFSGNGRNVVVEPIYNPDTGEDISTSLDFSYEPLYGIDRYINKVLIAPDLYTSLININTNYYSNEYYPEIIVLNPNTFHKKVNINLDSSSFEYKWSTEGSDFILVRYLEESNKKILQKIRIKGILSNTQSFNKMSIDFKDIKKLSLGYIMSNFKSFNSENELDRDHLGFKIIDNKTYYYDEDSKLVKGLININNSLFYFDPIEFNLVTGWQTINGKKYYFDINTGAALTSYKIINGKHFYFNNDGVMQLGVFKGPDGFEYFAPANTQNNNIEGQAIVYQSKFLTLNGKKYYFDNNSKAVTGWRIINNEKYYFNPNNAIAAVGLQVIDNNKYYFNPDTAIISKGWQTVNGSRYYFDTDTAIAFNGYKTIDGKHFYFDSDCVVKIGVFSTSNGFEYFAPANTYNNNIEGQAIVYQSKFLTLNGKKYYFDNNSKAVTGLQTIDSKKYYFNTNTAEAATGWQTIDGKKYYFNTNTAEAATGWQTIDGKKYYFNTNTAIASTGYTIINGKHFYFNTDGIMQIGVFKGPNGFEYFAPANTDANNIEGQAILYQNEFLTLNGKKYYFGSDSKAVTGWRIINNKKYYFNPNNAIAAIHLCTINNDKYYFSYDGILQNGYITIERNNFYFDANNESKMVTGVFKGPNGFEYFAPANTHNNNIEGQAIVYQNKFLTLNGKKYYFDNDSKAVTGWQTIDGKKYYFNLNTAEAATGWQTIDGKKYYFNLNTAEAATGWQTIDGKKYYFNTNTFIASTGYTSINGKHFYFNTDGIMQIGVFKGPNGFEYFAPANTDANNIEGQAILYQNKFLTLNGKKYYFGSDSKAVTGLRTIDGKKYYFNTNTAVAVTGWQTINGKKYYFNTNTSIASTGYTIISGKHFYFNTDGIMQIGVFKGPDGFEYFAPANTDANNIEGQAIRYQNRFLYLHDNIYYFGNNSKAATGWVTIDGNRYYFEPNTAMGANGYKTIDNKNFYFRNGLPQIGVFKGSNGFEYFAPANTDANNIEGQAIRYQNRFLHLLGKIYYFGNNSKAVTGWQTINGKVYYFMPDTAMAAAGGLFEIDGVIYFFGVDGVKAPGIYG

SMILES	remaining at 0.25 h [1]	IC50 (Toxin A)	IC50 (Toxin B [2])	remaining at 0.25 h [3]	IC50 (Toxin B [4])	further results
COc1cnc(NC(=O)c2ccc(CN3C(=O)c4ccc(Cl)cc4NC(=O)[C@H]3Cc3ccccn3)cc2Cl)nc1	73%	920 nM	4 nM	38%	53 nM	–
Cn1ccnc1C(=O)c1ccc(CN2C(=O)c3ccc(Cl)cc3NC(=O)[C@H]2Cc2ccccn2)cc1	49%	> 100000 nM	190 nM	33%	> 100000 nM	–
O=C(Nc1ccc(C(F)(F)F)cn1)c1ccc(CN2C(=O)c3ccc(Cl)cc3NC(=O)[C@H]2Cc2ccccn2)cc1Cl	94%	6300 nM	18 nM	92%	250 nM	MST (Clostridioides difficile [5]): 12.3 days; AUC(0-inf) [6]: 9420 ng·h/mL; Tmax [7]: 0.25 h; clearance [8]: 28 mL/min/kg; half-life [9]: 2.6 h; F [10]: 159%; AUC(0-inf) [11]: 21500 ng·h/mL; Cmax [12]: 2750 ng/mL; Cmax [13]: 312 ng/mL; Tmax [14]: 0.25 h; Cmax [15]: 1530 ng/mL; AUC(0-inf) [16]: 592 ng·h/mL; CL/F [17]: 7.8 mL/min/kg; half-life [18]: 10 h; Vz/F [19]: 6.2 L/kg
Cc1ccc(NC(=O)c2ccc(CN3C(=O)c4ccc(Cl)cc4NC(=O)[C@H]3Cc3ccccn3)cc2Cl)nc1	57%	580 nM	5 nM	57%	24 nM	–
O=C(c1ccc(CN2C(=O)c3ccc(Cl)cc3NC(=O)[C@H]2Cc2ccccn2)cc1)c1c[nH]c2cccnc12	87%	18000 nM	2 nM	93%	1800 nM	–
Cc1cnc(NC(=O)c2ccc(CN3C(=O)c4ccc(Cl)cc4NC(=O)[C@H]3Cc3ccccn3)cc2C)nc1	74%	3000 nM	4 nM	44%	130 nM	–
COc1cnc(NC(=O)c2ccc(CN3C(=O)c4ccc(Cl)cc4NC(=O)[C@H]3Cc3ccccn3)cc2Cl)cn1	100%	3400 nM	21 nM	68%	490 nM	–
O=C(O)c1ccc(CN2C(=O)c3ccc(Cl)cc3NC(=O)[C@H]2Cc2ccccn2)cc1Cl	–	–	480 nM	–	–	–
Cc1cc(CN2C(=O)c3ccc(Cl)cc3NC(=O)[C@H]2Cc2ccccn2)ccc1C(=O)Nc1ccc(C(F)(F)F)cn1	100%	2400 nM	20 nM	99%	170 nM	–
Cn1cc(C(=O)c2ccc(CN3C(=O)c4ccc(Cl)cc4NC(=O)[C@H]3Cc3ccccn3)cc2)c2ncccc21	67%	5300 nM	6 nM	76%	330 nM	–
CN[C@H](CC(C)C)C(=O)N[C@H]1C(=O)N[C@@H](CC(N)=O)C(=O)N[C@H]2C(=O)N[C@H]3C(=O)N[C@H](C(=O)N[C@H](C(=O)O)c4cc(O)cc(O)c4-c4cc3ccc4O)[C@H](O)c3ccc(c(Cl)c3)Oc3cc2cc(c3O[C@@H]2O[C@H](CO)[C@@H](O)[C@H](O)[C@H]2O[C@H]2C[C@](C)(N)[C@H](O)[C@H](C)O2)Oc2ccc(cc2Cl)[C@H]1O [VANCOMYCIN]	–	–	–	–	–	MST (Clostridioides difficile [20]): 12 days
O=C(O)c1c(Cl)cc(CN2C(=O)c3ccc(Cl)cc3NC(=O)[C@H]2Cc2ccccn2)cc1Cl	–	–	7400 nM	–	–	–
N#Cc1ccc(NC(=O)c2ccc(CN3C(=O)c4ccc(Cl)cc4NC(=O)[C@H]3Cc3ccccn3)cc2Cl)nc1	90%	–	8 nM	84%	52 nM	–
Cc1ccc(C(=O)c2ccc(CN3C(=O)c4ccc(Cl)cc4NC(=O)[C@H]3Cc3ccccn3)cc2)nc1	57%	23000 nM	38 nM	68%	5900 nM	–
O=C(c1ccc(CN2C(=O)c3ccc(Cl)cc3NC(=O)[C@H]2Cc2ccccn2)cc1)c1cccn2ncnc12	15%	–	61 nM	44%	1600 nM	–
Cc1ccnc(C(=O)c2ccc(CN3C(=O)c4ccc(Cl)cc4NC(=O)[C@H]3Cc3ccccn3)cc2)c1	26%	–	74 nM	48%	–	–
O=C(c1ccc(CN2C(=O)c3ccc(Cl)cc3NC(=O)[C@H]2Cc2ccccn2)cc1)c1ccccn1	64%	37000 nM	45 nM	79%	4200 nM	–

Source: ChEMBL document CHEMBL4325886, “Synthesis and SAR studies of novel benzodiazepinedione-based inhibitors of Clostridium difficile (C. difficile) toxin B (TcdB)” (Bioorg Med Chem Lett, 2018)
